Data published in PubChem BioAssay AID617 (SRMLSC, 2007).

System: E. coli BW25113 ΔtolC growth inhibition, OD615
Assay: E. coli ΔtolC antibacterial growth inhibition – strain BW25113 ΔtolC::kan, dose response (AID 617)
Method in brief: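 system = E. coli BW25113 tolC deletion strain (ΔtolC::kan), whole bacterial cells | technique = optical density (absorbance) at 615 nm | dosing = compounds in serially diluted dose-response series | times = bacterial growth with compound for 20 h, 37 °C | evaluation = growth-inhibition IC50 from four-parameter logistic curve, bounds set to 0% and 100%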

Structure (SMILES) | IC50
N#Cc1c(NC(NC(=O)c2ccco2)C(=O)c2ccccc2)sc2c1CCCC2 (stereo unspecified) | 13.5 µM
CCc1cccc(NC(=O)c2ccc(NS(=O)(=O)c3c(C)noc3C)cc2)c1 | 7.16 µM
COc1ccc2nc(N3CCC(C)CC3)c(C#N)cc2c1 | 28.9 µM
CCc1ccccc1NS(=O)(=O)c1ccc(SC)cc1 | 41.6 µM
Cc1cc(C(=O)OCc2nnc(-c3ccccc3)o2)c(C)n1-c1ccccc1 | 9.88 µM
COc1ccc(-c2nnc(NC(=O)c3ccc(S(=O)(=O)N4COCC4(C)C)cc3)o2)cc1 | 0.52 µM
Cc1ccc2c(c1)c1c(n2CC(O)Cn2c(C)nc3ccccc32)/C(=N\O)CCC1 (stereo unspecified) | 26.1 µM
CC1CCCN(S(=O)(=O)c2ccc(C(=O)Nc3nnc(-c4ccccc4Cl)o3)cc2)C1 (stereo unspecified) | 0.41 µM
CC(C)(C)c1ccc(-c2nnc(SCCC#N)n2C2CCCC2)cc1 | 15.8 µM
O=S(=O)(N1CCCCC1)n1c(Cc2ccccc2)nc2ccccc21 | 6.89 µM
COc1ccc(-c2cc(C(=O)N3CCCc4ccccc43)no2)cc1 | 20.5 µM
N#Cc1nc(Cc2ccccc2)oc1NCc1ccccc1Cl | 4.79 µM
Cc1cc(C)n(-c2nc(SCC(=O)N3CCCC3)c3c4c(sc3n2)CCCC4)n1 | 23.9 µM
c1ccc(CSc2nnc(-c3ccco3)c(-c3ccco3)n2)cc1 | 11.1 µM
CCc1cc(C(=O)Cc2ccc(F)cc2)c(O)cc1O | 7.76 µM
O=C(Nc1cccc(Cl)c1)Nc1nccs1 | 11 µM
CCOC(=O)c1c(NC(=O)C(F)(OC)C(F)(F)F)sc(C(=O)N2CCCCC2)c1C (stereo unspecified) | 24.6 µM
COc1ccc(NC(=O)N(C2CCCCC2)C(C)c2ccco2)c(OC)c1 (stereo unspecified) | 15 µM
CCN(CC)c1ccc(C(=O)Nc2cccc(F)c2)cc1 | 8.06 µM
CCOc1ccc2nc(N3CCCN(C(=O)Nc4ccccc4C)CC3)c(C#N)cc2c1 | 36.3 µM
O=S(=O)(Nc1nc2ccccc2nc1NCc1ccco1)c1ccccc1 | 8.89 µM
CCC(Sc1nnc(-c2ccc(C)c(Cl)c2)n1CC)C(=O)Nc1nccs1 (stereo unspecified) | 14.9 µM
O=S(=O)(Nc1nc2ccccc2nc1NCc1ccco1)c1ccc(Cl)cc1 | 4.77 µM

Structure (SMILES) | IC50
COCCCN1C(=O)c2[nH]nc(-c3ccccc3O)c2C1c1ccc(Cl)cc1 (stereo unspecified) | 5.96 µM
Cc1ccc(Cn2c(SCC(C)C)nc3c2c(=O)n(C)c(=O)n3C)cc1 | 89.6 µM
c1ccc(CSc2nnc(-c3ccco3)n2Cc2ccccc2)cc1 | 13.8 µM
O=C(c1cccc(F)c1)N1CCN(C(=O)c2cc(-c3ccc(Cl)cc3Cl)on2)CC1 | 9.75 µM
O=S(=O)(c1ccccc1)c1nc(-c2ccco2)oc1N1CCCCCC1 | 11.2 µM
O=C(Nc1nc(-c2ccccn2)cs1)c1ccc(Cl)s1 | 0.13 µM
COc1ccc2c(c1)CCc1c(C(=O)N3CCc4ccccc4C3)noc1-2 | 5.76 µM
Cc1ccc2[nH]c3c(c2c1)CCc1cn[nH]c1-3 | 17.8 µM
CC1CCCN(S(=O)(=O)c2ccc(NC(=O)Cn3nnc(-c4ccccc4F)n3)cc2)C1 (stereo unspecified) | 26.6 µM
Cc1cc(-c2nnc3n2N=C(c2ccc(-c4ccccc4)cc2)CS3)n[nH]1 | 9.55 µM
CCCCn1c(NC(=O)c2ccccc2)c(C#N)c2nc3ccccc3nc21 | 2.79 µM
O=C(Nc1nc(SCc2ccc(F)cc2)ns1)c1ccco1 | 4.2 µM
COc1ccc(C2c3sc(=O)[nH]c3SC3C4CCC(C4)C23)cc1 (stereo unspecified) | 10 µM
CC1CCN(S(=O)(=O)c2ccc(Cl)cc2Br)CC1 | 17.5 µM
CCOC(=O)c1nnn(-c2nonc2-n2cccc2)c1CN1CCC(C)CC1 | 23.4 µM
Cc1csc(NC(=O)CSc2ncnc3c2cnn3-c2ccccc2Cl)n1 | 16.4 µM
COc1ccc(C(C)(C)C)cc1NC(=O)Nc1ccc2c(c1)OCO2 | 5.28 µM
CC1(C)Cc2c(c(N3CCCC3)nc3sc4c(N5CCN(CCO)CC5)ncnc4c23)CO1 | 18.1 µM
Cc1cc(Nc2ccccc2)nc(-c2ccccc2O)n1 | 15.4 µM
c1ccc2oc(SCc3nc4ccccc4s3)nc2c1 | 29.1 µM
O=C(Nc1ccc(Cl)cc1)N(Cc1cccs1)Cc1cccs1 | 10.7 µM
COc1ccc(-c2cnc(SCC(=O)Nc3cc(C)on3)n2Cc2ccco2)cc1 | 35.7 µM
COc1cccc(C(=O)Nc2nnc(-c3cccs3)o2)c1 | 3.87 µM

Structure (SMILES) | IC50
N#Cc1nc(Cc2cccc3ccccc23)oc1NCCCn1ccnc1 | 24.2 µM
CCC(=NCc1ccc2c(c1)OCO2)c1c(O)n(C2CCCCC2)c(=O)[nH]c1=O | 12 µM
CC1CN(c2oc(COc3ccc(Cl)cc3Cl)nc2C#N)CC(C)O1 (stereo unspecified) | 10.3 µM
COC(=O)c1ccccc1NC(=O)c1ccc2c(c1)OCCO2 | 21.9 µM
COc1ccc(-c2nc(-c3cccs3)c(-c3cccs3)[nH]2)cc1O | 6.09 µM
CCn1cc(C(=O)NCc2ccc3c(c2)OCO3)c(=O)c2cc(F)c(N3CCN(C)CC3)cc21 | 2.8 µM
Cc1ccc(-n2c(=O)[nH]cc(C(=O)Nc3ccc4c(c3)OCCO4)c2=O)cc1C | 26.9 µM
O=C(Cc1ccccc1)Nc1ccccc1N1CCN(c2ccccc2)CC1 | 64.5 µM
O=C(c1ccco1)N1CCN(c2c(-c3ccccc3)c3cc(Cl)ccc3[nH]c2=O)CC1 | 24 µM
CC(O)c1c(OCc2ccccc2)ncnc1OCc1ccccc1 (stereo unspecified) | 10.7 µM
COc1ccccc1OCC(=O)N(Cc1nc(-c2ccccc2)no1)C1CCCCC1 | 12.7 µM
Cc1cc(NC(=O)c2ccccc2)sc1C | 5.59 µM
Cc1ccc(NC(=O)CSC2=C(C#N)C(c3ccco3)C3=C(CC(C)(C)CC3=O)N2)cc1 (stereo unspecified) | 8.92 µM
O=S(=O)(Nc1cc(Cl)ccc1N1CCCCC1)c1cccs1 | 12.5 µM
CCn1cc(C(=O)Nc2nncs2)c(=O)c2cc(F)c(N3CCN(C(=O)c4ccco4)CC3)cc21 | 0.19 µM
Cc1ccc(C(C)C)c(Oc2nnnn2-c2ccccc2)c1 | 14.7 µM
N#CC1=C(SCC(=O)c2cc3ccccc3oc2=O)NC(=O)C(C#N)C12CCCC2 (stereo unspecified) | 12.7 µM
Cc1ccc(OCc2nc(C#N)c(N3CCN(Cc4ccccc4)CC3)o2)cc1 | 12.9 µM
CCSc1oc(-c2ccccc2)nc1S(=O)(=O)c1ccccc1 | 11.1 µM
O=C(Nc1ccccc1N1CCCCC1)c1cccs1 | 12.8 µM
C=CCn1c(SCC(=O)Nc2ccc3c(c2)CCC3)nnc1-c1cccs1 | 53.8 µM
CCNc1nc(SCc2ccccc2)nc(N2CCOCC2)n1 | 17.8 µM
COc1ccc(-c2cc3nc4c(c(N5CCC6(CC5)OCCO6)n3n2)CCCC4)cc1 | 28.8 µM

Structure (SMILES) | IC50
COc1nc(N(c2ccccc2)c2ccccc2)nc(-n2ccnc2)n1 | 5.65 µM
CCOC(=O)Cc1c(C)nc2c(-c3ccc(Cl)cc3)c[nH]n2c1=O | 2.11 µM
Cc1cccc(C)c1NC(=O)C(c1cccs1)N(Cc1ccco1)C(=O)Cn1nnc2ccccc21 (stereo unspecified) | 29.3 µM
CCCc1cc(-c2[nH]ncc2-c2ccc3c(c2)OCCCO3)c(O)cc1O | 5.48 µM
O=c1c2c(nc3c(-c4cccc5ccccc45)c[nH]n13)CCC2 | 7 µM
N#Cc1cn(Cc2cccc(Cl)c2)c2ccccc12 | 7.45 µM
CCOC(=O)c1cn(CC)c2cc(N3CCCCC3)c(F)cc2c1=O | 3.42 µM
N#C/C(=C\c1cccs1)Sc1nc2ccccc2s1 | 9.02 µM
CCC(c1nnnn1C1CCCCC1)N(Cc1ccco1)Cc1cc2ccc(OC)cc2[nH]c1=O (stereo unspecified) | 13.3 µM
CCn1c(SC)nnc1-c1sc2cc(Cl)ccc2c1Cl | 11.6 µM
c1ccc(-c2oc3ncnc(NCCCn4ccnc4)c3c2-c2ccccc2)cc1 | 6.05 µM
CC(=Nc1ccc(O)cc1)c1sc2ccccc2c1O | 0.89 µM
O=C(CN(C1CC1)S(=O)(=O)c1ccc(S(=O)(=O)NC2CCCCC2)cc1)Nc1ccccc1 | 10.5 µM
Cc1cccc(N=c2oc3cc(O)ccc3cc2C(N)=O)c1 | 23 µM
N#Cc1nc(COc2ccccc2F)oc1NCCc1ccccc1 | 16.7 µM
CC(C)Cn1c(=O)c(C(=O)Nc2cnccn2)c(O)c2ccccc21 | 14 µM
CCC(C)(C)n1nnnc1C(c1cc2ccc(C)cc2[nH]c1=O)N(Cc1cccnc1)Cc1ccco1 (stereo unspecified) | 15.2 µM
Clc1ccc(OCc2nc(-c3ccccn3)n[nH]2)cc1 | 15.4 µM
COC(=O)c1[nH]c2cccc(OC)c2c1NC(=O)CN1CC2(C)CC1CC(C)(C)C2 (stereo unspecified) | 38.8 µM
CCOC(=O)N1CCN(c2nc(-c3ccc(F)cc3)cs2)CC1 | 32.4 µM
CC1Oc2ccccc2N(Cc2ccccc2Cl)C1=O (stereo unspecified) | 27.9 µM
c1ccc(CN2CCN(c3nc(-c4ccccc4)nc(-n4ccnc4)n3)CC2)cc1 | 6.13 µM
C=C(C)COc1ccc(-c2[nH]ncc2Oc2ccccc2OCC)c(O)c1 | 6.14 µM

Structure (SMILES) | IC50
O=C(O)CCCC(=O)N1CCc2cc(S(=O)(=O)N3CCc4ccccc43)ccc21 | 10.7 µM
Cn1c(=O)n(Cc2ccccc2)c(=O)c2c1nc1n2CCCN1Cc1ccccc1 | 42.8 µM
Cc1onc(-c2ccccc2Cl)c1C(=O)Nc1sc2c(c1C#N)CCC2 | 7.5 µM
CCCCCn1c(CN2CCN(c3cccc(Cl)c3)CC2)nc2c1c(=O)n(C)c(=O)n2C | 15.2 µM
O=C(CSc1nnnn1C1CCCCC1)Nc1cccc(NC(=O)c2ccco2)c1 | 15.5 µM
O=S(=O)(NC1CCCC1)c1ccc(S(=O)(=O)N(Cc2cccs2)CC2CCCO2)cc1 (stereo unspecified) | 21 µM
O=C(c1ccc(COc2ccc(Cl)cc2)o1)N1CCN(Cc2ccc3c(c2)OCO3)CC1 | 5.35 µM
COC(=O)c1ccc(OC)c(CSc2nnc(COc3ccccc3)o2)c1 | 23.1 µM
c1ccc(Cn2nnc3c(N4CCN(Cc5ccc6c(c5)OCO6)CC4)ncnc32)cc1 | 22.6 µM
Cc1cccc(N2CCN(C(=O)Cc3c(C(=O)O)[nH]c4ccc(Cl)cc34)CC2)c1C | 7.52 µM
COc1ccc(-c2n[nH]c(C(F)(F)F)c2-c2cc3ccccc3o2)c(O)c1 | 1.99 µM
c1ccc(-c2csc(N3CCN(c4ccccn4)CC3)n2)cc1 | 8.99 µM
Cc1cccc(N2CCN(C(=O)c3cn(C)c(=O)c4c3c3ccccc3n4C)CC2)c1C | 16 µM
O=C1c2[nH]nc(-c3ccccc3O)c2C(c2ccccc2)N1Cc1ccco1 (stereo unspecified) | 2.45 µM
c1ccc(-c2cccc(-c3ccccn3)n2)nc1 | 19.4 µM
CC1(C)CC2CC(C)(CN2C(=O)c2cc(-c3ccccc3O)on2)C1 (stereo unspecified) | 3.42 µM
Cc1cc(C)c(O)c(-c2cc(C(=O)Nc3ccc(S(=O)(=O)N4CCOCC4)cc3)[nH]n2)c1 | 6.03 µM
Cn1c(CSc2nc3ccccc3s2)nc2ccccc21 | 22.4 µM
COCCn1nnnc1C(C(C)C)N(Cc1ccccc1)Cc1cc2cc(OC)ccc2[nH]c1=O (stereo unspecified) | 11 µM
